Assay results from ChEMBL document CHEMBL2311390, “Synthesis and preliminary evaluation of pharmacological properties of some piperazine derivatives of xanthone” (Bioorg Med Chem, 2013).
One block for each molecule: values may come before it.

How the values were obtained:
Rattus norvegicus [1] = assay: Antiarrhythmic activity in iv dosed Wistar rat adrenaline-induced arrhythmia model assessed as reduction of heart-rhythm disturbance administered 15 mins adrenaline-challenge; assay type: functional; conditions: 0.25 h
Procedure, shortened: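 Anaesthetised male Wistar rats (thiopental 75 mg/kg ip). Test compound iv at 1 mL/kg, given 15 min before adrenaline 20 µg/kg iv. Activity means no premature beats and inhibition of arrhythmia, judged against a control group. There were three dose groups of six rats. ED50 with confidence limits was calculated by the Litchfield–Wilcoxon method.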

Rattus norvegicus [2] = assay: Cardiotoxicity in Wistar rat assessed as hear beats per min at 10 mg/kg, iv after 15 mins by ECG analysis; assay type: toxicity, organism-based; design: dose 10 mg/kg, route intravenous; conditions: in vivo, 0.25 h
Procedure, shortened: (§1)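 Male normotensive Wistar rats, 170–350 g, six per group. Compound given iv at a constant volume of 1 mL/kg. ECG was recorded just before dosing and at 1, 5 and 15 min after. PQ, QRS and QT intervals and heart rate were read from the trace. Groups were compared by one-way ANOVA.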

Rattus norvegicus [3] = assay: Cardiotoxicity in Wistar rat assessed as QT interval at 10 mg/kg, iv after 15 mins by ECG analysis; assay type: toxicity, organism-based; design: dose 10 mg/kg, route intravenous; conditions: in vivo, 0.25 h; procedure, shortened: as §1
Rattus norvegicus [4] = assay: Cardiotoxicity in Wistar rat assessed as QRS interval at 10 mg/kg, iv after 15 mins by ECG analysis; assay type: toxicity, organism-based; design: dose 10 mg/kg, route intravenous; conditions: in vivo, 0.25 h; procedure, shortened: as §1
Rattus norvegicus [5] = assay: Cardiotoxicity in Wistar rat assessed as PQ interval at 10 mg/kg, iv after 15 mins by ECG analysis; assay type: toxicity, organism-based; design: dose 10 mg/kg, route intravenous; conditions: in vivo, 0.25 h; procedure, shortened: as §1
Rattus norvegicus [6] = assay: Cardiotoxicity in Wistar rat assessed as hear beats per min at 10 mg/kg, iv after 10 mins by ECG analysis; assay type: toxicity, organism-based; design: dose 10 mg/kg, route intravenous; conditions: in vivo
Rattus norvegicus [7] = assay: Cardiotoxicity in Wistar rat assessed as QT interval at 10 mg/kg, iv after 10 mins by ECG analysis; assay type: toxicity, organism-based; design: dose 10 mg/kg, route intravenous; conditions: in vivo
Rattus norvegicus [8] = assay: Cardiotoxicity in Wistar rat assessed as QRS interval at 10 mg/kg, iv after 10 mins by ECG analysis; assay type: toxicity, organism-based; design: dose 10 mg/kg, route intravenous; conditions: in vivo
Rattus norvegicus [9] = assay: Cardiotoxicity in Wistar rat assessed as PQ interval at 10 mg/kg, iv after 10 mins by ECG analysis; assay type: toxicity, organism-based; design: dose 10 mg/kg, route intravenous; conditions: in vivo
Rattus norvegicus [10] = assay: Cardiotoxicity in Wistar rat assessed as hear beats per min at 10 mg/kg, iv after 5 mins by ECG analysis; assay type: toxicity, organism-based; design: dose 10 mg/kg, route intravenous; conditions: in vivo; procedure, shortened: as §1
Rattus norvegicus [11] = assay: Cardiotoxicity in Wistar rat assessed as QT interval at 10 mg/kg, iv after 5 mins by ECG analysis; assay type: toxicity, organism-based; design: dose 10 mg/kg, route intravenous; conditions: in vivo; procedure, shortened: as §1
Rattus norvegicus [12] = assay: Cardiotoxicity in Wistar rat assessed as QRS interval at 10 mg/kg, iv after 5 mins by ECG analysis; assay type: toxicity, organism-based; design: dose 10 mg/kg, route intravenous; conditions: in vivo; procedure, shortened: as §1
Rattus norvegicus [13] = assay: Cardiotoxicity in Wistar rat assessed as PQ interval at 10 mg/kg, iv after 5 mins by ECG analysis; assay type: toxicity, organism-based; design: dose 10 mg/kg, route intravenous; conditions: in vivo; procedure, shortened: as §1
[14] = molecular target: T1, Adrenergic receptor alpha-1 (Rattus norvegicus, UniProt P15823+P23944+P43140); assay: Displacement of [3H]-prazosin from alpha1-adrenergic receptor in rat cerebral cortex by liquid scintillation counting; assay type: tissue-based
T1 sequence (P15823 whole entry): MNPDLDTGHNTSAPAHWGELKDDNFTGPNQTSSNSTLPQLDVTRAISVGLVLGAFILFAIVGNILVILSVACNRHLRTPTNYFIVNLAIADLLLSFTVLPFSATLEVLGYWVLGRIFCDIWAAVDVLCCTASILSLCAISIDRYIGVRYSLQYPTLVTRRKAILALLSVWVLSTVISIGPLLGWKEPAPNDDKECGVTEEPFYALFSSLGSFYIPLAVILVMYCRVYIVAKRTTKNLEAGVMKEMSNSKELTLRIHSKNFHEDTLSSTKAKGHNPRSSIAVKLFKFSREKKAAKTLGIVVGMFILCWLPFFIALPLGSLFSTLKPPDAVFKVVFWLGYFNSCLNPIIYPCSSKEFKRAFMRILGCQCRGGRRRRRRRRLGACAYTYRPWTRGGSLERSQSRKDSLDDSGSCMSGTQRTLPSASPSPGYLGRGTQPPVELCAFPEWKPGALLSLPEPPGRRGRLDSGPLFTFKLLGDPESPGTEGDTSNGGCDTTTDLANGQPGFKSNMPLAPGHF
T1 sequence (P23944 whole entry): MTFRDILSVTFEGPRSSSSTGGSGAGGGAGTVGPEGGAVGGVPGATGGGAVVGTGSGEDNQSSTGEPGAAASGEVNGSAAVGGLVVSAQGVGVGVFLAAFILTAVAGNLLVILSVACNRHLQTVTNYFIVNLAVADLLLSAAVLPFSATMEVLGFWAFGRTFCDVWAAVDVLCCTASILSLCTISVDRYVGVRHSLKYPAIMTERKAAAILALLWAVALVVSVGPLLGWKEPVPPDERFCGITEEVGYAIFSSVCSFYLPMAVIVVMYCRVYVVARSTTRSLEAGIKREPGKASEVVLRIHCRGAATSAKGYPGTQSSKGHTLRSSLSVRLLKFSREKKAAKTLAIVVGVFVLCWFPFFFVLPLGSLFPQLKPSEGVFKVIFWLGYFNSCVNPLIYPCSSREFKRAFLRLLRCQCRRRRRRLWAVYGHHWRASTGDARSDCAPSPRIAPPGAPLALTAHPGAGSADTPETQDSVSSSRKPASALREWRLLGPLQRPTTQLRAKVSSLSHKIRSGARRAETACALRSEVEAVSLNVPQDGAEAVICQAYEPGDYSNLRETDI
T1 sequence (P43140 whole entry): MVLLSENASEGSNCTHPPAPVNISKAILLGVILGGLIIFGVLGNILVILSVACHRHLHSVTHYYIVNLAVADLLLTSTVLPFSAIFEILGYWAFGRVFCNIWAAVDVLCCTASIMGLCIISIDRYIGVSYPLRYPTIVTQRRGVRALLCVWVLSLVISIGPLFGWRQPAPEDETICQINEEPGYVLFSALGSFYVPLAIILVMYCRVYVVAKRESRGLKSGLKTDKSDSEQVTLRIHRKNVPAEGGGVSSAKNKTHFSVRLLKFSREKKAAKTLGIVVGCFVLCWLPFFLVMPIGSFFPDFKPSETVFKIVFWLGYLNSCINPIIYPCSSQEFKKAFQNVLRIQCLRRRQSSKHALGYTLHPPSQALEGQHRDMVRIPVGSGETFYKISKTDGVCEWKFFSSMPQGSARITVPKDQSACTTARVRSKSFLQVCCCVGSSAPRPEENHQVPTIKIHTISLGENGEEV
Procedure, shortened: (§2)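 Rat cerebral cortex was homogenised in ice-cold 50 mM Tris-HCl pH 7.6 and spun at 20,000 g for 20 min at 0–4 °C, then washed once. Radioligands: [3H]prazosin 0.2 nM for α1, [3H]clonidine 2 nM for α2, [3H]CGP-12177 0.2 nM for β1. Test compounds were run at 7–8 concentrations from 10^-11 to 10^-4 M. Nonspecific binding was defined with phentolamine (α1), clonidine (α2) or propranolol (β1). Counting was by liquid scintillation, in duplicate. Ki was derived by Cheng–Prusoff from 2–3 experiments.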

[15] = Displacement of [3H]CGP-12177 from beta1-adrenergic receptor in rat cerebral cortex by liquid scintillation counting; assay type: tissue-based; procedure, shortened: as §2
Rattus norvegicus [16] = assay: Hypotensive activity in normotensive Wistar rat assessed as reduction of systolic blood pressure at 0.1 to 5 mg/kg, iv; assay type: functional, Artery; design: scale not given: the % may be the effect or the level left; conditions: dose mg/kg 0.1-5
Procedure, shortened: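 Male normotensive Wistar rats were anaesthetised with thiopental 75 mg/kg ip. The right carotid artery was cannulated with heparinised saline for pressure recording. After 5 min of stabilisation, compound was injected into the tail vein at 1 mL/kg. Systolic and diastolic pressure were followed up to 60 min. Data are means ± SEM of 5–6 rats, analysed by one-way ANOVA.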

[17] = molecular target: T2, Adrenergic receptor alpha-2 (Rattus norvegicus, UniProt P22086+P19328+P22909); assay: Displacement of [3H]clonidine from alpha2-adrenergic receptor in rat cerebral cortex by liquid scintillation counting; assay type: tissue-based; procedure, shortened: as §2
T2 sequence (P22086 whole entry): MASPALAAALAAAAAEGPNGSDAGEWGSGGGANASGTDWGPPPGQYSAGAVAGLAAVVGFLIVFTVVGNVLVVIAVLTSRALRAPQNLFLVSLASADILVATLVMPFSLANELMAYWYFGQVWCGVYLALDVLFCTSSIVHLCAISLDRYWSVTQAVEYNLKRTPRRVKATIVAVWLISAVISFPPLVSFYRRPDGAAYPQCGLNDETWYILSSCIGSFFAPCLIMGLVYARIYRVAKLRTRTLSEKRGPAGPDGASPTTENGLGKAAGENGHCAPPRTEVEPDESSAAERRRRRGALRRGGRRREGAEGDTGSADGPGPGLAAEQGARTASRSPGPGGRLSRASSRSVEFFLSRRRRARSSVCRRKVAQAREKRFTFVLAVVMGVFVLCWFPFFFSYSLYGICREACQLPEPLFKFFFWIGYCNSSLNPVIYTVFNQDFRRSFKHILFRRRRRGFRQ
T2 sequence (P19328 whole entry): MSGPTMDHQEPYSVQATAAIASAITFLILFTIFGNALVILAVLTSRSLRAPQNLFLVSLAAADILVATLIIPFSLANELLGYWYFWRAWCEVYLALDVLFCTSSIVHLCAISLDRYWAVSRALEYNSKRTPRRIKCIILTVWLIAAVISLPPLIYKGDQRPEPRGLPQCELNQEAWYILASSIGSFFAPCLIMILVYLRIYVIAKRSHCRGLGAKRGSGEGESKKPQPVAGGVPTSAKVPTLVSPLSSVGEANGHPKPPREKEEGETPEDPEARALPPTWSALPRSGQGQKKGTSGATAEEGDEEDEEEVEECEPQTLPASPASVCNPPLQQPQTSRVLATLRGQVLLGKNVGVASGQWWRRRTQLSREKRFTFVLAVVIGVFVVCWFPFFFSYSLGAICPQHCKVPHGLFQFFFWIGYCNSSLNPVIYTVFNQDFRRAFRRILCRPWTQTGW
T2 sequence (P22909 whole entry): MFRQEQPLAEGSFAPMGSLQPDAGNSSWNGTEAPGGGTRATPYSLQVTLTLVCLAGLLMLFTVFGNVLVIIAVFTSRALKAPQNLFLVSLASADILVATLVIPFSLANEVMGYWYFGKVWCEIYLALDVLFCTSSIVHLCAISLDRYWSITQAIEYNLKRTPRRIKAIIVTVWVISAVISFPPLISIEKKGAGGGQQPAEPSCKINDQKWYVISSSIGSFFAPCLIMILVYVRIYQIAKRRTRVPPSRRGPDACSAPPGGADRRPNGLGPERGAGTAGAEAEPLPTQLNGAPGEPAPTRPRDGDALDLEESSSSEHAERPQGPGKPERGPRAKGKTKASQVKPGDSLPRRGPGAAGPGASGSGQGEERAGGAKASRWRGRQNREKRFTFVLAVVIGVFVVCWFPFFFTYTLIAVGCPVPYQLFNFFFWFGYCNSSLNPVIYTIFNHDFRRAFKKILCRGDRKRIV

Compound: COc1ccccc1OCCNCC(O)COc1cccc2[nH]c3ccccc3c12 (centres undefined) [CARVEDILOL]
ED50 (Rattus norvegicus [1]): 0.25 mg/kg

Ki [14]: 1.1 µM
Ki [15]: 31.6 µM
Compound: COc1ccc(N2CCN(CCCOc3cccc4c(=O)c5ccccc5oc34)CC2)cc1.Cl
Activity (Rattus norvegicus [2]): 311.4 bpm
Activity (Rattus norvegicus [3]): 82.4 ms
Activity (Rattus norvegicus [4]): 24.2 ms
Activity (Rattus norvegicus [5]): 43.7 ms
Activity (Rattus norvegicus [6]): 317.4 bpm
Activity (Rattus norvegicus [7]): 80.2 ms
Activity (Rattus norvegicus [8]): 23.6 ms
Activity (Rattus norvegicus [9]): 43.7 ms
Activity (Rattus norvegicus [10]): 323 bpm
Activity (Rattus norvegicus [11]): 79.4 ms
Activity (Rattus norvegicus [12]): 22.8 ms
Activity (Rattus norvegicus [13]): 43.5 ms

Compound: CC(C)NCC(O)COc1ccc2c(=O)c3ccccc3oc2c1 (centres undefined)
Activity (Rattus norvegicus [16]): 7%

Ki [17]: 5.5 µM
Ki [14]: 0.082 µM
Ki [15]: 4.5 µM
Compound: COc1ccccc1N1CCN(CCCOc2cccc3c(=O)c4ccc(Cl)cc4oc23)CC1.Cl
